Screening data as filed in PubChem.
An excerpt weighted towards active compounds, which were near 2.3% of everything screened.
GPR7 antag – blocks human GPR7 receptor signaling. AID 1861. GPR7-expressing cells, fluorescence antagonist assay. inhibition, % at 4.4 µM. 290,000 tested, 1.1% active. P48145; in the data active = inhibition above about 16%, passing the limit was not always enough;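 also: cells stimulated with the agonist NPW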
Target sequence (P48145 whole entry, looked up): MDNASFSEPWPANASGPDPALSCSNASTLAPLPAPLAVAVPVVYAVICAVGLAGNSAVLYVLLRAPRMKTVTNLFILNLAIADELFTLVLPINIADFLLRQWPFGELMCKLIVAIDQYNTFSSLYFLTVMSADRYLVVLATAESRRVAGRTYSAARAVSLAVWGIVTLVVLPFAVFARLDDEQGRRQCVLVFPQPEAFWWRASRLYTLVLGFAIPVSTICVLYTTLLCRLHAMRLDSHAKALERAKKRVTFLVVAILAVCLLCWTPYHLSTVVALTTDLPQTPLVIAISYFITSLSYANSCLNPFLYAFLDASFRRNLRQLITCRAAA
EBNA-1 inhibitor – blocks EBNA-1 binding to DNA | EBNA-1 DNA binding, fluorescence polarization | inhibition, % at 14.8 µM | 300,000 tested, 0.34% active; in the data active = inhibition above about 28%
NS3 helicase inh – HCV NS3 helicase inhibition. NS3 helicase DNA unwinding, Cy5 molecular beacon fluorescence. inhibition, % at 10.9 µM. 290,000 tested, 0.56% active;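 active = inhibition above the mean of all tested compounds plus 3 SD, set per campaign, cut at about 35% in these data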
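System: HCV NS3 helicase fragment; control set: DMSO and thioflavine S; technique: Cy5 fluorescence at 0 and 60 min, beacon hairpin quenching; reagent: beacon DNA duplex substrate plus ATP; replicates: singlicate; schedule: 1 h reaction at 25 °C, ATP-initiated; medium: MOPS buffer pH 6.5 with MgCl2, DTT, Tween20, BSA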
ZTA counter – blocks Epstein-Barr virus ZTA, an EBNA-1 counter-screen | P03206 | ZTA-DNA binding, fluorescence polarization | inhibition, % at 11 µM | 320,000 tested, 0.15% active | AID 2234; in the data active = inhibition above about 33%
EBV gp42 block – blocks Epstein-Barr virus glycoprotein 42 binding; Q1HVG2; Fluorescence polarization binding assay, mP read-out; inhibition, % (tested at 21.74 µM); 220,000 tested, 0.42% active; in the data active = inhibition above about 50%
Target sequence (Q1HVG2 whole entry, looked up): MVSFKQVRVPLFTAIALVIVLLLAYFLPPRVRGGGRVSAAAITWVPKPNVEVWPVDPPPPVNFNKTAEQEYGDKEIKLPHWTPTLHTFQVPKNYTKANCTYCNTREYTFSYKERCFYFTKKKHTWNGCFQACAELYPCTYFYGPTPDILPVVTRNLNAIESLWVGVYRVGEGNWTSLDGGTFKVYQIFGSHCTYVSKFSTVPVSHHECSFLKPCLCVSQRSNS
core dimer inh – HCV core protein dimerization inhibition | inhibition, % at 5 µM | 300,000 tested, 0.33% active | AID 1899 | TR-FRET GST/Flag-core106 dimerization, 1536-well;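 active = inhibition above the mean of all tested compounds plus 3 SD, set per screening campaign, cut at about 45% in these data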
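System: GST/Flag-tagged HCV core106 proteins. Incubation: compound-protein-antibody incubation 4 h at 22.5 °C. Technique: HTRF with 340 nm excitation, 617/671 nm emission. Medium: KF-containing HEPES buffer, pH 7.45, DTT, CHAPS, BSA. Read-out: inhibition (%) from 671 over 617 nm ratio. Also added: Eu(K)-anti-GST 90 ng/mL plus XL665-anti-Flag 1 µg/mL.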
GPR7 antag conf – human GPR7 antagonism, confirmation assay; 2,400 tested, 52% active; shares compounds with GPR7 antag; GPR7-expressing cells, calcium fluorescence antagonist mode; inhibition, % at 4.4 µM; in the data active = inhibition above about 24%;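 also: stimulated with the GPR7 agonist NPW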
MCHR1 antag – antagonizes human MCHR1, a GPR7 antagonist counter-screen. shares compounds with GPR7 antag. MCHR1-expressing cells, fluorescence antagonist assay. inhibition, % at 4.4 µM. 2,400 tested, 62% active; in the data active = inhibition above about 22%
A number is an active result; – = inactive; · = no result shown.

SMILES | GPR7 antag | EBNA-1 inhibitor | NS3 helicase inh | ZTA counter | EBV gp42 block | core dimer inh | GPR7 antag conf | MCHR1 antag
Cc1cc(NC(=O)COC(=O)CNC(=O)c2cccs2)c([N+](=O)[O-])cc1C | · | – | · | – | · | – | · | ·
OC(c1cc(C(F)(F)F)nc2c(C(F)(F)F)cccc12)C1CCCCN1 (centres undefined) | · | – | · | – | · | – | · | ·
CCOC(=O)c1ccc(N2C(=O)CC(C)(CC)CC2=O)cc1 | – | – | – | – | – | – | · | ·
COCCN(C(=O)COC(=O)Cc1cccc(OC)c1)c1c(N)n(CC(C)C)c(=O)[nH]c1=O | · | – | · | – | · | – | · | ·
O=S(=O)(NCCCSc1ccccc1)c1ccccc1F | 25.4 | – | – | – | · | – | – | –
O=C(Nc1nc(-c2ccc(S(=O)(=O)N3CCOCC3)cc2)cs1)c1ccccc1 | 34 | – | – | – | – | – | 61 | 76
COc1ccc2c(Cl)c(C(=O)N/N=C3\CCCC(=O)C3)sc2c1 | 24.3 | – | – | – | – | – | – | 27.7
Cc1cc2c(cc(C(=O)OCC(=O)NCc3ccco3)n2C)s1 | 29 | – | – | – | – | – | – | 22
C[C@H]1CN=C(Nc2ccccc2)N1CCCC1CCCCC1 | – | – | – | – | · | – | · | ·
CSc1ncccc1C(=O)N1CCCC(Nc2ccc(C)c(C)c2)C1 (centres undefined) | – | · | – | · | · | · | · | ·
COCCN1Cc2cccc(C(=O)Nc3ccc(S(=O)(=O)N4CCCCC4)cc3)c2C1=O | 24.1 | – | – | – | – | – | – | –
CNC(=O)C1C2C=CC3(O2)C1C(=O)N(C1CC1)C3C(=O)NCc1ccc(OC)cc1 (centres undefined) | 25 | – | – | – | – | – | – | –
O=[N+]([O-])c1ccc(C2=Nn3c(Cn4nnc5ccccc54)nnc3SC2)cc1 | – | – | – | – | – | – | · | ·
CCOC(=O)c1cc(-c2ccc(OC)cc2F)nc2c1c(C)nn2CCC#N | 29 | – | – | – | – | – | 33 | 23
COc1ccc(-c2onc(C)c2-c2cnn(-c3ccccc3)c2)c(O)c1C | 31.6 | – | – | – | – | – | 24.8 | 34.4
CCC(C)(C)n1nnnc1C(c1cccnc1)N1CCN(c2cccc(C(F)(F)F)c2)CC1 (centres undefined) | – | – | – | – | – | – | · | ·
O=C(/C=N/NC(=O)c1ccc(Cl)cc1Cl)c1ccccc1 | – | – | – | – | – | – | · | ·
COC(=O)c1cc(S(=O)(=O)N2CCN(c3ccc(F)cc3)CC2)c[nH]1 | – | – | – | – | · | – | · | ·
O=C1CCCCCN1Sc1ccccc1 | 25.5 | – | – | – | – | – | 32.1 | 88.2
CCCCCCCCCCOC(=O)Cn1c(COc2ccccc2)[n+](C)c2ccccc21 | 71 | – | – | – | · | – | 77 | 94
COc1ccc(-c2cc(C(=O)NCc3cccs3)no2)cc1 | – | – | – | – | – | – | · | ·
O=C(CSc1nc2ccc(NC(=O)c3ccccc3C(=O)O)cc2s1)Nc1ccc(F)c([N+](=O)[O-])c1 | 26 | – | – | – | · | – | 26 | 66
O=C(NC1CCCCC1)C(c1ccccc1F)N(Cc1ccco1)C(=O)Cn1nnc2ccccc21 (centres undefined) | 28.6 | – | – | – | – | – | 43.4 | 31.1
O=Cc1cnc(N2CCN(c3ccccc3)CC2)s1 | – | – | – | – | – | – | · | ·
COCCNc1cnn(-c2ccccc2)c(=O)c1Cl | 24.1 | – | – | – | · | – | – | –
SMILES | GPR7 antag | EBNA-1 inhibitor | NS3 helicase inh | ZTA counter | EBV gp42 block | core dimer inh | GPR7 antag conf | MCHR1 antag
CNC(=S)N/N=C/c1cn(Cc2c(F)cccc2Cl)c2ccccc12 | 30 | – | – | – | – | – | 45 | 30
CC(C)Cc1ccc(S(=O)(=O)Nc2ccccn2)cc1 | – | – | – | – | – | – | · | ·
CC(C)(C)NC(=O)NC(=O)CN1CCN(S(=O)(=O)c2ccc3c(c2)CCCC3)CC1 | · | – | · | – | · | – | · | ·
O=C(OCC(=O)N1CCN(c2ccccc2)CC1)c1ccc(O)cc1O | 26 | – | – | – | · | – | – | –
COc1cc2nc(=S)n(CCCN3CCOCC3)c(N)c2cc1OC | – | · | – | · | – | · | · | ·
Cc1ccc(-c2csc(NC(=O)C3CCN(S(=O)(=O)c4cccs4)CC3)n2)cc1 | 39 | – | – | – | – | – | 43 | 57
CCOC(=O)C1=C(C)N=c2s/c(=C\c3ccc(C(=O)O)cc3)c(=O)n2C1c1ccc(OC)cc1OC (centres undefined) | – | – | – | – | · | – | · | ·
O=C(O)CCNS(=O)(=O)c1ccc2c(c1)OCCCO2 | – | – | – | – | – | – | · | ·
O=C(Nc1ccc(C(=O)NCCCN2CCN(c3ccc(F)cc3)CC2)cc1)C1=CSCCO1 | 36.4 | – | – | – | · | – | 55.6 | 73.9
Clc1ccc2[nH]c3c(NCC4CCCO4)ncnc3c2c1 (centres undefined) | 38 | – | – | – | – | – | – | 62
CCCCCCCCCCOC(=O)Cn1c(COc2ccc(Cl)cc2)[n+](C)c2ccccc21 | 60 | – | – | – | · | – | 66 | 70
CC1CCCN(S(=O)(=O)c2ccc(S(=O)(=O)NC(C)c3cccs3)cc2)C1 (centres undefined) | 47.9 | – | – | – | – | – | 53.2 | 31.9
COc1ccc(C2C(C#N)=C(N)OC(C(C)(C)C)=C2C#N)cc1OC (centres undefined) | – | – | – | – | – | – | · | ·
Cc1ccc(-n2c([O-])nc(-[n+]3ccccc3)c2C=O)cc1 | – | – | – | – | – | – | · | ·
O=C(CSc1ccc(-c2cccs2)nn1)c1cccs1 | – | – | – | – | – | – | · | ·
Cn1c(CC(=O)Nc2ccccc2Cl)nnc1SCC(=O)NC1CCCCC1 | – | – | – | – | · | – | · | ·
Cc1cccc(C)c1OCC(=O)NNC(=O)CCNC(=O)c1ccco1 | · | – | · | – | · | – | · | ·
CC(=O)c1c2c3c(cccc3n(C)c1=O)C(=O)c1ccccc1-2 | – | – | – | – | · | – | · | ·
O=C(NC1CCSc2ccccc21)c1cccc(Br)c1 (centres undefined) | 27.4 | – | – | – | · | – | – | –
CSc1nc(NCc2ccco2)c2sc3nc(C(C)C)c4c(c3c2n1)CC(C)(C)OC4 | – | – | – | – | – | – | · | ·
O=C(CSc1cccc(C(F)(F)F)c1)N1CCN(S(=O)(=O)c2ccccc2)CC1 | 34.0 | – | – | – | – | – | – | –
COc1ccc(OC)c(NS(=O)(=O)c2ccc(SC)cc2)c1 | – | – | – | – | – | – | · | ·
O=C(Nc1ccnn1C1CCN(Cc2cc3ccccc3[nH]2)CC1)C1CCOC1 (centres undefined) | 82 | – | – | – | · | – | 53 | 74
